Measurements taken from ChEMBL document CHEMBL3351508, “Second-generation antibacterial benzimidazole ureas: discovery of a preclinical candidate with reduced metabolic liability” (J Med Chem, 2014).
Values after ≈ are worked out from the molar mass of the structure shown. Blank lines part the entries; values can stand above or below the compound they belong to.

Columns and labels:
[1] = target: T1, Cytochrome P450 1A2 (Homo sapiens, UniProt P05177); assay: Drug metabolism in recombinant CYP1A2 (unknown origin) assessed as compound formation treated with 10 uM 1-Ethyl-3-(5-(5-fluoropyridin-3-yl)-7-(pyrimidin-2-yl)-1H-benzo-[d]imidazol-2-yl)urea for 30 mins; conditions: recombinant enzyme, 0.5 h
T1 sequence (P05177 whole entry): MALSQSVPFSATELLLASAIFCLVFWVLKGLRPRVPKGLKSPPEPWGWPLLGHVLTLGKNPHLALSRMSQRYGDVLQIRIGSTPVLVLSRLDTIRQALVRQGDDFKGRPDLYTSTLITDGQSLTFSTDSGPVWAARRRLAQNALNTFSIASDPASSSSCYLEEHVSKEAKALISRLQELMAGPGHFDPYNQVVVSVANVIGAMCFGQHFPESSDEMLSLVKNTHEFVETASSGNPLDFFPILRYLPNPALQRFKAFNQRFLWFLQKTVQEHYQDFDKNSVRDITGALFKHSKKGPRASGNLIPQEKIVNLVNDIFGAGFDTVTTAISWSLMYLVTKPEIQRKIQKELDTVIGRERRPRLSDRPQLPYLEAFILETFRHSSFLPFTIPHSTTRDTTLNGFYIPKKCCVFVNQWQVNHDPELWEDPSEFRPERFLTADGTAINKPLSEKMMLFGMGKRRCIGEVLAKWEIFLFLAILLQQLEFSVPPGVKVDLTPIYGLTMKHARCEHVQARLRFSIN

[2] = target: Cytochrome P450 3A4 (Homo sapiens, UniProt P08684); assay: Drug metabolism in recombinant CYP3A4 (unknown origin) assessed as compound formation treated with 1 uM 1-Ethyl-3-(5-(5-fluoropyridin-3-yl)-7-(pyrimidin-2-yl)-1H-benzo-[d]imidazol-2-yl)urea for 30 mins; format: ADME; conditions: recombinant enzyme, 0.5 h, in the assay text read “10 uM” for “1 uM”
Summary of the method: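 Parent at 1 and 10 μM was incubated with individual recombinant CYP supersomes, with and without NADPH, for 0, 15 and 30 min. Formation of the imine metabolite was quantified by LC-MS/MS.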

[3] = target: Cytochrome P450 2D6 (Homo sapiens, UniProt P10635); assay: Drug metabolism in recombinant CYP2D6 (unknown origin) assessed as compound formation treated with 10 uM 1-Ethyl-3-(5-(5-fluoropyridin-3-yl)-7-(pyrimidin-2-yl)-1H-benzo-[d]imidazol-2-yl)urea for 30 mins; conditions: recombinant enzyme, 0.5 h
[4] = tested on: Liver microsome; assay: Drug metabolism in rat liver microsomes assessed as compound formation treated with 30 uM 1-Ethyl-3-(5-(5-fluoropyridin-3-yl)-7-(pyrimidin-2-yl)-1H-benzo-[d]imidazol-2-yl)urea for 1 hr; format: ADME
[5] = tested on: Liver microsome; assay: Drug metabolism in human liver microsomes assessed as compound formation treated with 30 uM 1-Ethyl-3-(5-(5-fluoropyridin-3-yl)-7-(pyrimidin-2-yl)-1H-benzo-[d]imidazol-2-yl)urea for 1 hr; format: ADME
[6] = Drug metabolism in human liver S9 fractions assessed as compound formation treated with 30 uM 1-Ethyl-3-(5-(5-fluoropyridin-3-yl)-7-(pyrimidin-2-yl)-1H-benzo-[d]imidazol-2-yl)urea for 1 hr; format: ADME, subcellular, Liver S9 fraction; conditions: s9, 1 h
[7] = Drug metabolism in monkey liver microsomes assessed as compound formation treated with 30 uM 1-Ethyl-3-(5-(5-fluoropyridin-3-yl)-7-(pyrimidin-2-yl)-1H-benzo-[d]imidazol-2-yl)urea for 1 hr; format: ADME, Macaca mulatta; conditions: rhesus monkey
[8] = tested on: Rattus norvegicus; assay: Dose normalized AUC in rat at 30 mg/kg, po; format: ADME, organism-based; set-up: dose 30 mg/kg, route oral; conditions: in vivo
[9] = tested on: Staphylococcus aureus; assay: Antibacterial activity against Staphylococcus aureus ATCC 29213 by CLSI method in presence of human 50% serum; format: functional
Summary of the method: (§1)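 Broth microdilution MIC in liquid medium following CLSI methods, with ATCC strains. Each run was accepted only if comparator antibiotics fell within their recommended quality-control ranges for the appropriate ATCC strain.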

[10] = tested on: Staphylococcus aureus; assay: Antibacterial activity against Staphylococcus aureus ATCC 29213 by CLSI method; format: functional
Summary of the method: as §1

[11] = tested on: Enterococcus faecium; assay: Antibacterial activity against Enterococcus faecium ATCC 49624 by CLSI method; format: functional
Summary of the method: as §1

[12] = tested on: Enterococcus faecalis; assay: Antibacterial activity against Enterococcus faecalis ATCC 29212 by CLSI method; format: functional
Summary of the method: as §1

[13] = tested on: Streptococcus pneumoniae; assay: Antibacterial activity against Streptococcus pneumoniae ATCC 10015 by CLSI method; format: functional
Summary of the method: as §1

Sequence of Cytochrome P450 3A4 (P08684 whole entry): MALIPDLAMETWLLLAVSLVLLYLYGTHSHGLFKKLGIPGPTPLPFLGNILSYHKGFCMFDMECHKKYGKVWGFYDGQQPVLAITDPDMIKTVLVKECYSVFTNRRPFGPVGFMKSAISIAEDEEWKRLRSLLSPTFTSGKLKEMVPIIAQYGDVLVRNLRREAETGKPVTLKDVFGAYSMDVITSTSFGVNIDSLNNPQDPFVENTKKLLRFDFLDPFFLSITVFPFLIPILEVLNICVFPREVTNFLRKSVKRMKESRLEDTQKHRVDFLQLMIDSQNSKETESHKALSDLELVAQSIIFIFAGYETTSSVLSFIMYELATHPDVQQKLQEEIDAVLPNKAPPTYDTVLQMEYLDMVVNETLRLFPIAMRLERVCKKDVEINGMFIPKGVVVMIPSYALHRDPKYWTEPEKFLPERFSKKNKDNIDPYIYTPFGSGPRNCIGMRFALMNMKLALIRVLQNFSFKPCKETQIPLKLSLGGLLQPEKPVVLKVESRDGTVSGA
Sequence of Cytochrome P450 2D6 (P10635 whole entry): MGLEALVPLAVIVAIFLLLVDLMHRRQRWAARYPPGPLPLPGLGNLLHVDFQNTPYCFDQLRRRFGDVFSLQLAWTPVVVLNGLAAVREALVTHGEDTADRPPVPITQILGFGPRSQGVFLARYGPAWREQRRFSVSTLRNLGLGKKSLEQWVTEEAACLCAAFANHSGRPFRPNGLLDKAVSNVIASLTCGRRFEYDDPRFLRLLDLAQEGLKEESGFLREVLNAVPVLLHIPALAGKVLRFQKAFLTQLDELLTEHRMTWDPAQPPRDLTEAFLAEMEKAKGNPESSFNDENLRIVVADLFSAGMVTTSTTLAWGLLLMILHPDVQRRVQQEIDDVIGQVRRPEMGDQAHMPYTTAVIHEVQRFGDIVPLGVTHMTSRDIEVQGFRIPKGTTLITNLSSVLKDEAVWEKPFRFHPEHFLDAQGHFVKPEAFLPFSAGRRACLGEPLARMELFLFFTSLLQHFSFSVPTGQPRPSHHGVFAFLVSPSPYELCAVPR

Structure (SMILES): CC1NC(=O)Nc2nc3c(-c4ncccn4)cc(-c4cncc(F)c4)cc3n21 (configuration not stated)
Drug metabolism [1]: metabolite_detected | Drug metabolism [2]: metabolite_detected | Drug metabolism [3]: metabolite_detected | Drug metabolism [4]: metabolite_detected | Drug metabolism [5]: metabolite_detected | Drug metabolism [6]: metabolite_detected | Drug metabolism [7]: metabolite_detected

Structure (SMILES): CCNC(=O)Nc1nc2cc(-c3ccc([C@@H](O)CC)nc3)c(F)c(-n3cccn3)c2[nH]1
AUC/dose [8]: 8.4 microg.hr/mL per mg/kg | MIC [9]: 1 µg/mL | MIC [10]: 0.063 µg/mL (≈ 0.149 µM) | MIC [11]: 0.5 µg/mL (≈ 1.18 µM) | MIC [12]: 0.063 µg/mL (≈ 0.149 µM) | MIC [13]: 0.016 µg/mL (≈ 0.0378 µM)

Structure (SMILES): CCNC(=O)Nc1nc2cc(-c3cncnc3)cc(C3CCCO3)c2[nH]1 (racemic)
AUC/dose [8]: 10.5 microg.hr/mL per mg/kg | MIC [9]: 2 µg/mL | MIC [10]: 1 µg/mL (≈ 2.84 µM) | MIC [11]: 1 µg/mL (≈ 2.84 µM) | MIC [12]: 0.5 µg/mL (≈ 1.42 µM) | MIC [13]: 0.125 µg/mL (≈ 0.355 µM)

Structure (SMILES): CCNC(=O)Nc1nc2cc(-c3ccc(C(C)(C)O)nc3)cc(C3CCCO3)c2[nH]1 (racemic)
AUC/dose [8]: 2.6 microg.hr/mL per mg/kg | MIC [9]: 2 µg/mL | MIC [10]: 0.5 µg/mL (≈ 1.22 µM) | MIC [11]: 1 µg/mL (≈ 2.44 µM) | MIC [12]: 0.25 µg/mL (≈ 0.611 µM) | MIC [13]: 0.063 µg/mL (≈ 0.154 µM)

The next lines start with the values.

AUC/dose [8]: 4.3 microg.hr/mL per mg/kg | MIC [9]: 0.25 µg/mL | MIC [10]: 0.125 µg/mL (≈ 0.305 µM) | MIC [11]: 0.5 µg/mL (≈ 1.22 µM) | MIC [12]: 0.063 µg/mL (≈ 0.153 µM) | MIC [13]: 0.032 µg/mL (≈ 0.078 µM)
Structure (SMILES): CCNC(=O)Nc1nc2cc(-c3cnc(C(C)(C)O)nc3)cc([C@H]3CCCO3)c2[nH]1

AUC/dose [8]: 5.5 microg.hr/mL per mg/kg | MIC [9]: 0.5 µg/mL | MIC [10]: 0.25 µg/mL (≈ 0.609 µM) | MIC [11]: 0.5 µg/mL (≈ 1.22 µM) | MIC [12]: 0.25 µg/mL (≈ 0.609 µM) | MIC [13]: 0.032 µg/mL (≈ 0.078 µM)
Structure (SMILES): CCNC(=O)Nc1nc2cc(-c3cnc(C(C)(C)O)nc3)cc(C3CCCO3)c2[nH]1 (racemic)
